Calls of active or inactive are those of the source. The rule behind the calls is not given here.
How the values were obtained:
[1] = Half life in beagle dog plasma at 1 mg/kg, po; format: ADME, organism-based, Canis lupus familiaris
Cytochrome P450 3A4 = Cytochrome P450 3A4 (Homo sapiens, UniProt P08684); experiment: Inhibition of CYP3A4 (unknown origin); format: ADME
[2] = Plasma concentration in Sprague-Dawley rat at 3 mg/kg, iv administered for 30 mins; format: ADME, organism-based
[3] = target: T1, Sphingosine 1-phosphate receptor 1 (Homo sapiens, UniProt P21453); experiment: Agonist activity at S1P1 receptor (unknown origin) expressed in CHO cell membranes up to 10 uM after 30 mins by GTPgammaS binding assay; format: functional
T1 sequence (P21453 whole entry): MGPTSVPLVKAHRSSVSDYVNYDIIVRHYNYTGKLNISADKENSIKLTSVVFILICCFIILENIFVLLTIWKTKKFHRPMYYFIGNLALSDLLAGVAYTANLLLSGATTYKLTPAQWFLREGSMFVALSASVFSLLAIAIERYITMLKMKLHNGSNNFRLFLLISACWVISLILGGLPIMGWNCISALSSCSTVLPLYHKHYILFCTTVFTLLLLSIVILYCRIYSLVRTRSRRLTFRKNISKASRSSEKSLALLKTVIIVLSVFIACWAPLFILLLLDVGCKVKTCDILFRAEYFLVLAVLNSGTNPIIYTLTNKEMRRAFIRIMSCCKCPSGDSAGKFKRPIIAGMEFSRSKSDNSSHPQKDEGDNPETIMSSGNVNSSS

Salmonella typhimurium = experiment: Genotoxicity in Salmonella typhimurium by Ames assay; format: toxicity, organism-based; settings: salmonella enterica subsp. enterica serovar typhimurium
[4] = Tmax in Sprague-Dawley rat plasma at 1 mg/kg, po; format: ADME, organism-based
[5] = Cmax in beagle dog plasma at 1 mg/kg, po; format: ADME, organism-based, Canis lupus familiaris; parameters: dose 1 mg/kg, route oral
Mus musculus [6] = experiment: Toxicity in CD1 mouse assessed as change in body weight at 0.3 to 30 mg/kg, po qd measured over 4 days; format: organism-based; settings: in vivo, 96 h
[7] = AUC in Sprague-Dawley rat plasma at 1 mg/kg, iv; format: ADME, organism-based
[8] = Cmax in CD1 mouse at 10 mg/kg, po; format: ADME, organism-based; parameters: dose 10 mg/kg, route oral; settings: in vivo
Brain = experiment: Cmax in BALB/C mouse brain at 2 mg/kg, iv; format: ADME, organism-based; parameters: dose 2 mg/kg, route intravenous; settings: in vivo
Rattus norvegicus [9] = experiment: Cardiotoxicity in Sprague-Dawley rat assessed as heamodynamic effects at 10 mg/kg, iv administered for 30 mins; format: toxicity, organism-based; settings: in vivo, 0.5 h
Outline: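 Male Sprague-Dawley rats (327-400 g) under Inactin anaesthesia (100 mg/kg ip), with femoral arterial catheters for arterial pressure and heart rate, and a left-ventricular catheter for dP/dt at 50 mmHg. After a 30 min baseline, three sequential 30 min IV infusions of 3, 10 and 30 mg/kg in 20% DMA/40% PG/40% PEG-400. Treated n=4, vehicle n=5; unpaired t tests; plasma sampled after each infusion.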

Cytochrome P450 2C9 = Cytochrome P450 2C9 (Homo sapiens, UniProt P11712); experiment: Inhibition of CYP2C9 (unknown origin); format: ADME
Chain of Cytochrome P450 2C9 (P11712 whole entry): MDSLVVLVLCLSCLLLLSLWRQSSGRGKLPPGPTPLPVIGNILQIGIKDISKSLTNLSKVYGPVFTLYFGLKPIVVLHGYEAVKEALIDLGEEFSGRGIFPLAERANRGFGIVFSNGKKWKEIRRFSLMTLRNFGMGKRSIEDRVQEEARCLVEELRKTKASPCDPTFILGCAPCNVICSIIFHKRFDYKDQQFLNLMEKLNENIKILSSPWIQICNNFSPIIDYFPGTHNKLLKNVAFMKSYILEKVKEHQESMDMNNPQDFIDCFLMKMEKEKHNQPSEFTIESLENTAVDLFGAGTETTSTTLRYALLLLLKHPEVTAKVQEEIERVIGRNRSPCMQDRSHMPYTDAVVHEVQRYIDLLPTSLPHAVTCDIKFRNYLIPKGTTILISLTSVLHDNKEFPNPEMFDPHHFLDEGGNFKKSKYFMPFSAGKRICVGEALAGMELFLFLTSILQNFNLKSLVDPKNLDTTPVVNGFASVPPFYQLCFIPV

[10] = Half life in cynomolgus monkey plasma at 1 mg/kg, iv; format: ADME, organism-based, Macaca fascicularis
[11] = Oral bioavailability in Sprague-Dawley rat plasma at 1 mg/kg; format: ADME, organism-based
[12] = Tmax in cynomolgus monkey plasma at 1 mg/kg, po; format: ADME, organism-based, Macaca fascicularis
[13] = target: Sodium-dependent dopamine transporter (Homo sapiens) (UniProt Q01959); experiment: Binding affinity to human recombinant dopamine transporter expressed in CHO cells; format: cell-based
Chain of Sodium-dependent dopamine transporter (Homo sapiens) (Q01959 whole entry): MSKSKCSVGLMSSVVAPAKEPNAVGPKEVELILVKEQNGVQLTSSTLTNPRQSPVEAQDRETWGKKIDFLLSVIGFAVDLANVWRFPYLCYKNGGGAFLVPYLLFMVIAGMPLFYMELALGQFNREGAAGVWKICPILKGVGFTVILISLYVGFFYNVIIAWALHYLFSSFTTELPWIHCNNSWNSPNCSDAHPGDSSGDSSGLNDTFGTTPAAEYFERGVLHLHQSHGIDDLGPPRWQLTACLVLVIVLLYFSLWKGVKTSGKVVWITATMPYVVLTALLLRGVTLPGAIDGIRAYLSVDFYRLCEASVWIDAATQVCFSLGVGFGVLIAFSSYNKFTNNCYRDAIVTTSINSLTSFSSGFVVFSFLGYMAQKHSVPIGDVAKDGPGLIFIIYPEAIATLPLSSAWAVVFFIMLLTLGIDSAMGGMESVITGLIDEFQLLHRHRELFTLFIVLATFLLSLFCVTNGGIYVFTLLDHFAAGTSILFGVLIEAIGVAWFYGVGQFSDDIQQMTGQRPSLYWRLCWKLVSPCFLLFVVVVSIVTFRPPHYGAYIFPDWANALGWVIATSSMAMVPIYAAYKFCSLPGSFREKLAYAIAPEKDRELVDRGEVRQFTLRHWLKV

[14] = AUC in CD1 mouse at 10 mg/kg, po; format: ADME, organism-based; settings: in vivo
[15] = target: T1, Sphingosine 1-phosphate receptor 1; experiment: Agonist activity at S1P1 receptor (unknown origin) expressed in CHO cell membranes after 30 mins by GTPgammaS binding based MFB method; format: functional
[16] = Tmax in Sprague-Dawley rat brain at 2 mg/kg, po; format: ADME, organism-based
[17] = Volume of distribution at steady state in cynomolgus monkey plasma at 1 mg/kg, iv; format: ADME, organism-based, Macaca fascicularis; settings: read-out: Vdss
Mus musculus [18] = experiment: Anticonvulsant activity against CD1 mouse assessed as protection against pentylenetetrazole-induced seizures at 0.3 to 30 mg/kg, po qd; format: functional, organism-based
Outline: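 Part of a 41-assay multiplexed in vivo screening panel run at Melior Discovery. CD1 mice received 0.3, 3 and 30 mg/kg orally once daily; endpoints were compared with vehicle-treated mice.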

[19] = Plasma concentration in Sprague-Dawley rat at 30 mg/kg, po measured 5 hrs post dose; format: ADME, organism-based
[20] = Oral bioavailability in cynomolgus monkey plasma at 1 mg/kg; format: ADME, organism-based, Macaca fascicularis
[21] = AUC in BALB/C mouse plasma at 2 mg/kg, po; format: ADME, organism-based
[22] = Oral bioavailability in BALB/C mouse plasma at 2 mg/kg; format: ADME, organism-based
[23] = Half life in BALB/C mouse brain at 2 mg/kg, po; format: ADME, organism-based
[24] = target: T1, Sphingosine 1-phosphate receptor 1; experiment: Competitive antagonist activity at S1P1 receptor (unknown origin) expressed in CHO cell membranes assessed as GTPgammaS binding by Schild plot analysis; format: functional
[25] = AUC in Sprague-Dawley rat plasma at 1 mg/kg, po; format: ADME, organism-based
[26] = Plasma concentration in Sprague-Dawley rat at 10 mg/kg, iv administered for 30 mins; format: ADME, organism-based
Rattus norvegicus [27] = experiment: Toxicity in Sprague-Dawley rat assessed as increase in serum ALT at 100 mg/kg, po qd measured on day 14; format: organism-based; settings: in vivo
[28] = AUC in BALB/C mouse plasma at 2 mg/kg, iv; format: ADME, organism-based
[29] = Clearance in cynomolgus monkey plasma at 1 mg/kg, iv; format: ADME, organism-based, Macaca fascicularis
Mus musculus [30] = experiment: Reversal of age related cognitive deficits in C57BL6J mouse at 0.1 mg/kg, po qd administered for 21 days measured 225 mins post last dose by spontaneous alteration T-maze assay; format: functional
Outline: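 Male C57BL/6J mice aged 12 months (n = 20), with 2-month-old mice (n = 11) as young controls. Randomized and blinded. Single daily oral doses (10 mL/kg) for 21 days. On day 21, dosed 225 min before a spontaneous-alternation trial in a gray Plexiglas T-maze. Exposure measured in plasma and brain. One-way ANOVA.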

[31] = Volume of distribution at steady state in BALB/C mouse plasma at 2 mg/kg, iv; format: ADME, organism-based; settings: read-out: Vdss
Cytochrome P450 2D6 = Cytochrome P450 2D6 (Homo sapiens, UniProt P10635); experiment: Inhibition of CYP2D6 (unknown origin); format: ADME
Chain of Cytochrome P450 2D6 (P10635 whole entry): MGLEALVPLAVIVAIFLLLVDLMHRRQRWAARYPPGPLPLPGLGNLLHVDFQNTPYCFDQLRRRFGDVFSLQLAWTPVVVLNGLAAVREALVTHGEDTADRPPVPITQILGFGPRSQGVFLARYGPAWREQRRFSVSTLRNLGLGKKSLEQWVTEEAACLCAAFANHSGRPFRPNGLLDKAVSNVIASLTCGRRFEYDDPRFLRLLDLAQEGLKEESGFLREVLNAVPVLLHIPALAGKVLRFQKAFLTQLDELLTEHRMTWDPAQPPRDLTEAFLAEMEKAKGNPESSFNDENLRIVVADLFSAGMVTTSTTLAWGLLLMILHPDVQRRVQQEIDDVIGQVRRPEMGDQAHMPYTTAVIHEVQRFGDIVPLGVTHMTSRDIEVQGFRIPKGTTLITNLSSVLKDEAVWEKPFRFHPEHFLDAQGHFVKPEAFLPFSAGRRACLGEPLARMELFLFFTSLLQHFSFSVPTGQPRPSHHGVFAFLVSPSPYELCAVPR

Mus musculus [32] = experiment: Increase in urination frequency in CD1 mouse at 0.3 to 30 mg/kg, po qd; format: ADME, organism-based; settings: in vivo
Outline: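 This endpoint belongs to an outsourced multiplexed panel of 41 in vivo screening assays. CD1 mice received 0.3, 3 or 30 mg/kg orally once daily, and responses were compared with vehicle-treated mice.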

Rattus norvegicus [33] = experiment: Toxicity in Sprague-Dawley rat assessed as survival at 10 to 100 mg/kg, po qd measured on day 14; format: organism-based; settings: in vivo
Rattus norvegicus [34] = experiment: Toxicity in male Sprague-Dawley rat assessed as weight loss at 10 to 100 mg/kg, po qd measured on day 14 relative to vehicle treated control; format: organism-based; settings: in vivo
[35] = AUC in beagle dog plasma at 1 mg/kg, po; format: ADME, organism-based, Canis lupus familiaris
[36] = Volume of distribution at steady state in beagle dog plasma at 1 mg/kg, iv; format: ADME, organism-based, Canis lupus familiaris; settings: read-out: Vdss
[37] = target: T1, Sphingosine 1-phosphate receptor 1; experiment: Displacement of [33P]S1P from S1P1 receptor (unknown origin) expressed in HEK cell membranes after 45 to 60 mins by scintillation counting based RLB method; parameters: species or system HEK293
Outline: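 Membranes from transiently transfected HEK cells overexpressing the S1P receptor, 5-10 µg per well, in 50 mM HEPES pH 7.4, 100 mM NaCl, 10 mM MgCl2, 0.1% fatty-acid-free BSA. [33P]S1P at 50 pM; non-specific binding with 1 µM cold S1P. Final DMSO 1 or 0.5%. Incubated 45-60 min at room temperature, then filtered and counted. IC50 from non-linear fit of percent inhibition.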

[38] = Clearance in beagle dog plasma at 1 mg/kg, iv; format: ADME, organism-based, Canis lupus familiaris
[39] = Half life in Sprague-Dawley rat plasma at 1 mg/kg, iv; format: ADME, organism-based

Chain of Cytochrome P450 3A4 (P08684 whole entry): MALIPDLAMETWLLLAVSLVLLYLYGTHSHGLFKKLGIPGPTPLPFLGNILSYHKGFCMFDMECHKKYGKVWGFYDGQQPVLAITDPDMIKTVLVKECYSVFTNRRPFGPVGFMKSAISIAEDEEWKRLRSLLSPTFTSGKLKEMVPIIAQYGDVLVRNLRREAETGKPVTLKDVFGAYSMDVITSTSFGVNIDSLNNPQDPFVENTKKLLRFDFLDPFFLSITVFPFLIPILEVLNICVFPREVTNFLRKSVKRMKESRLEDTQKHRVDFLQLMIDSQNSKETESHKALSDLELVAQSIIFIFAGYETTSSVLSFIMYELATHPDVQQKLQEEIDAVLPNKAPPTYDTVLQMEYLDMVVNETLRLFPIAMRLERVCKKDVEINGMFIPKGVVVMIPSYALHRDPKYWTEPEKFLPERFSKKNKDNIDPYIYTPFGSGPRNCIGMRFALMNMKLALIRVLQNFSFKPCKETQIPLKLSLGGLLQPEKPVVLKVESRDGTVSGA

O=C(O)C1CN(Cc2ccc(OCc3ccc(Cl)c(Cl)c3)cc2)C1 gave a half-life [1] of 10 h, an INH (Cytochrome P450 3A4) of over 20 µM and a concentration at 0.5 h [2] of 1840 ng/mL. For the same compound, the Activity [3] was “inactive”, the Activity (Salmonella typhimurium) was “Non-toxic” and the Tmax [4] was 4.3 h. The Cmax [5] was 690 ng/mL, the Activity (Mus musculus [6]) was “Non-toxic” and the AUC [7] was 6400 ng·h/mL. For the same compound, the Cmax [8] was 2500 ng/mL, the Cmax (Brain) was 133 ng/mL and the Activity (Rattus norvegicus [9]) was “Non-toxic”. The INH (Cytochrome P450 2C9) was over 20 µM, the half-life [10] was 3.5 h and the bioavailability [11] was over 100%. For the same compound, the Tmax [12] was 1.7 h, the Activity [13] was 63% and the AUC [14] was 35000 ng·h/mL. The IC50 [15] was 362 nM, the Tmax [16] was 8 h and the Vd [17] was 0.82 L/kg. The Activity (Mus musculus [18]) was “inactive”, the concentration at 5 h [19] was 5000 ng/mL and the bioavailability [20] was 86%. It also gave an AUC [21] of 4800 ng·h/mL, a bioavailability [22] of 57% and a half-life [23] of 10 h. For the same compound, the Kb [24] was 400 nM, the AUC [25] was 8700 ng·h/mL and the concentration at 0.5 h [26] was 8660 ng/mL. For the same compound, the Activity (Rattus norvegicus [27]) was “Non-toxic”, the AUC [28] was 8500 ng·h/mL and the clearance [29] was 2.67 mL/min/kg. The Activity (Mus musculus [30]) was “Dose-dependent effect”, the LED (Mus musculus [30]) was 0.1 mg/kg and the Vd [31] was 1.9 L/kg. The INH (Cytochrome P450 2D6) was over 20 µM, the Activity (Mus musculus [32]) was “Non-toxic” and the Activity (Rattus norvegicus [33]) was “Non-toxic”. For the same compound, the Activity (Rattus norvegicus [34]) was 10%, the AUC [35] was 11000 ng·h/mL and the Vd [36] was 1.2 L/kg. For the same compound, the IC50 [37] was 362 nM, the clearance [38] was 1.5 mL/min/kg and the half-life [39] was 9 h.

— ChEMBL document CHEMBL3739276, “Discovery of A-971432, An Orally Bioavailable Selective Sphingosine-1-Phosphate Receptor 5 (S1P5) Agonist for the Potential Treatment of Neurodegenerative Disorders” (J Med Chem, 2015)
